Assay results: ChEMBL document CHEMBL4190389, “Synthesis and activity of di- or trisubstituted N-(phenoxyalkyl)- or N-{2-[2-(phenoxy)ethoxy]ethyl}piperazine derivatives on the central nervous system” (Bioorg Med Chem Lett, 2018)
The source made the active and inactive calls. The calls are words filed in the database; no cut-off is given here.

Tests used:
[1] = tested on: Mus musculus; test: Anticonvulsant activity in ip dosed Albino Swiss CD-1 mouse assessed as dose required to protect against 50 Hz current-induced seizure; assay type: functional; settings: Swiss CD-1, ip
[2] = Protection index, ratio of TD50 for motor impairment in ip dosed Swiss albino CD-1 mouse to ED50 for protection against 50 Hz current-induced seizures in ip dosed Swiss albino CD-1 mouse; assay type: toxicity, organism-based, Swiss CD-1; settings: in vivo, read-out: Ratio TD50/ED50
[3] = tested on: Mus musculus; test: Neurotoxicity in Albino Swiss CD-1 mouse assessed as motor impairment at 30 mg/kg, ip treated 30 mins prior to test by rotarod test; assay type: toxicity, organism-based; settings: in vivo, 0.5 h
[4] = target: T1, 5-hydroxytryptamine receptor 1A (Homo sapiens, UniProt P08908); test: Displacement of [3H]8-OH-DPAT from recombinant human 5-HT1A receptor expressed in HEK293 cell membranes after 60 mins by liquid scintillation counting method
T1 sequence (P08908 whole entry): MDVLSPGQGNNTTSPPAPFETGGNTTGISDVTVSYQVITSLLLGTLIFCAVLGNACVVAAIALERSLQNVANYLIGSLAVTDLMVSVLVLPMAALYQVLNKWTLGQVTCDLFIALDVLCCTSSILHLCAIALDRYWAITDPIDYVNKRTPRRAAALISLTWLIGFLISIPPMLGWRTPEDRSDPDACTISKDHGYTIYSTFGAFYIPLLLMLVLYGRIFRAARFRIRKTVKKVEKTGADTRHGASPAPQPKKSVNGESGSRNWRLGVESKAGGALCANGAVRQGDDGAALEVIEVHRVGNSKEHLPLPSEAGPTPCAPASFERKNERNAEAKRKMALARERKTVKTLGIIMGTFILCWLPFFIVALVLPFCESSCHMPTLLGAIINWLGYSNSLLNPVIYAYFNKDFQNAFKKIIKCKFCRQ

[5] = tested on: Mus musculus; test: Toxicity in Albino Swiss CD-1 mouse assessed as death at 15 to 30 mg/kg, ip; assay type: organism-based; settings: in vivo
How it was run: (§1)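 Deaths counted in mice during maximal electroshock (MES) seizure testing after i.p. dosing, 6 mice per dose (3 or 1 at some top doses); recorded as number dead/number tested alongside protection and rotarod motor impairment (10 rpm); untreated control group included.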

[6] = target: T2, 5-hydroxytryptamine receptor 2A (Homo sapiens, UniProt P28223); test: biochemical; assay type: cell-based, HEK293
T2 sequence (P28223 whole entry): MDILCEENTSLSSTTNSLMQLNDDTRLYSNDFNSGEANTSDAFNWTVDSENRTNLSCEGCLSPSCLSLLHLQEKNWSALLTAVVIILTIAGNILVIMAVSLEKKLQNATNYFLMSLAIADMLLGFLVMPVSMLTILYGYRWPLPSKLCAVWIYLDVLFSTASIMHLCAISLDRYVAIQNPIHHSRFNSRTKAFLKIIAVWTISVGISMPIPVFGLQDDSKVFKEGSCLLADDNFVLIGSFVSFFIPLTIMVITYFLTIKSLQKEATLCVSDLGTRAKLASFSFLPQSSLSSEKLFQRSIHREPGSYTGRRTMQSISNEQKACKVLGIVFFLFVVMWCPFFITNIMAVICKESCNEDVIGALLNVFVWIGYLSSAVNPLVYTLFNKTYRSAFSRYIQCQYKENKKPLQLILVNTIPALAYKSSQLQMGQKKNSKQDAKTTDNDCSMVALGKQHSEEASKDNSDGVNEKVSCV

[7] = target: T3, D(2) dopamine receptor (Homo sapiens, UniProt P14416); test: Displacement of [3H]methylspiperonee from recombinant human D2 receptor expressed in HEK293 cell membranes at 10^-5 M after 60 mins by liquid scintillation counting method
T3 sequence (P14416 whole entry): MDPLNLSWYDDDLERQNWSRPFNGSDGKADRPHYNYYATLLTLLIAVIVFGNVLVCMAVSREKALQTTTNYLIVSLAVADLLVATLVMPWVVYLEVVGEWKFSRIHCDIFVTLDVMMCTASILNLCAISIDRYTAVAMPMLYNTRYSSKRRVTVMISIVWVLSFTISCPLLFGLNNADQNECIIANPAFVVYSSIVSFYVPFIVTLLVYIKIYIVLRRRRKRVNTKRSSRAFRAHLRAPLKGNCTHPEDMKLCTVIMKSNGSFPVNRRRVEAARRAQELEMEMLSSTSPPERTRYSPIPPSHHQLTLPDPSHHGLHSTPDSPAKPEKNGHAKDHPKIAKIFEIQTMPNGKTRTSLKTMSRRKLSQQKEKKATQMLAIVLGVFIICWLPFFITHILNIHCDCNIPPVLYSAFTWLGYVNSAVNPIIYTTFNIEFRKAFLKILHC

[8] = target: 5-hydroxytryptamine receptor 6 (Homo sapiens, UniProt P50406); test: Displacement of [3H]LSD from recombinant human 5-HT6 receptor expressed in CHO cells cell membranes after 60 mins by liquid scintillation counting method
Chain of 5-hydroxytryptamine receptor 6 (P50406 whole entry): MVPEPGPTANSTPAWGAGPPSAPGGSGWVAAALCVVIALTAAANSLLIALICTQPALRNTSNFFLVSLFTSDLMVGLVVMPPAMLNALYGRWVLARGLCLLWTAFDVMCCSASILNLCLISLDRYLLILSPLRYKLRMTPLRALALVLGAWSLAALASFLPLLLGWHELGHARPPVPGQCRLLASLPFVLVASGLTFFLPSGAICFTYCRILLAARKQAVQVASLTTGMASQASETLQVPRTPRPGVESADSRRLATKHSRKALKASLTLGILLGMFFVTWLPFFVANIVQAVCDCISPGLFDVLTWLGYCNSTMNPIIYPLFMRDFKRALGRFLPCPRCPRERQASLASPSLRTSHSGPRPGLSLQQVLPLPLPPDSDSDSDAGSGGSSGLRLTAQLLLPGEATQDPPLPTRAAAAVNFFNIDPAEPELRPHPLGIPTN

[9] = target: 5-hydroxytryptamine receptor 7 (Homo sapiens, UniProt P34969); test: biochemical; assay type: cell-based, CHO
Chain of 5-hydroxytryptamine receptor 7 (P34969 whole entry): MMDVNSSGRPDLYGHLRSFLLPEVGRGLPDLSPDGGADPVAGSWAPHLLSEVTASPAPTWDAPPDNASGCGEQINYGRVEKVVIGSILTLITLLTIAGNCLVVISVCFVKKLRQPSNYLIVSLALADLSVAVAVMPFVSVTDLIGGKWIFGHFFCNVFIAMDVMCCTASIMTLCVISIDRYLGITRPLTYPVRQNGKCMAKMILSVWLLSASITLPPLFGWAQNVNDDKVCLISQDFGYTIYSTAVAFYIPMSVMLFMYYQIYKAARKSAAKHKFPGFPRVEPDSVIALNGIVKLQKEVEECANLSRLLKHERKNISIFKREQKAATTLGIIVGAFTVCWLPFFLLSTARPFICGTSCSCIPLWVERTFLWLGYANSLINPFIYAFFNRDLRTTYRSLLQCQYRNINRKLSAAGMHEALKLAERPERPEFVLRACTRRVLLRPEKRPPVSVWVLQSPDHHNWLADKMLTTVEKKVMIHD

[10] = target: T4, 5-hydroxytryptamine receptor 1A (Homo sapiens) (UniProt P08908); test: Antagonist activity at human 5-HT1A receptor expressed in CHO-K1 cells co-expressing Galpha16 assessed as decrease in serotonin-induced calcium mobilization preincubated for 25 mins followed by serotonin challenge measured for 30 secs by aequorin-derived luminescence assay relative to control; assay type: functional, cell-based
T4 sequence (whole entry): T1 sequence (P08908 whole entry)

[11] = tested on: Mus musculus; test: Anticonvulsant activity in Albino Swiss CD-1 mouse assessed as protection against 50 Hz current-induced seizure at 30 mg/kg, ip; assay type: functional, organism-based
[12] = tested on: Mus musculus; test: Toxicity in Albino Swiss CD-1 mouse assessed as death at 100 mg/kg, ip; assay type: organism-based; settings: in vivo; how it was run: as §1
[13] = tested on: Mus musculus; test: Toxicity in Albino Swiss CD-1 mouse assessed as effect on locomotory activity at 5 to 10 mg/kg, ip administered for 30 mins prior to test measured for 1 min; assay type: organism-based; settings: in vivo
How it was run: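 Mice dosed i.p. 30 min before test; vehicle groups received 0.9% NaCl. Spontaneous locomotion scored as number of crossings during a 1-min session. Each dose compared with its own vehicle group by Student t-test; mean ± SEM, n = 8–10 mice per group.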

[14] = tested on: Mus musculus; test: Antidepressant-like activity in Albino Swiss CD-1 mouse assessed as immobility time at 5 mg/kg, ip administered 30 mins prior to test measured for last 4 mins of 6 mins observation by forced swim test (reference value: 153.9 to 201.9 secs); assay type: functional
[15] = tested on: Mus musculus; test: Antidepressant-like activity in Albino Swiss CD-1 mouse assessed as immobility time at 10 mg/kg, ip administered 30 mins prior to test measured for last 4 mins of 6 mins observation by forced swim test (reference value: 153.9 to 201.9 secs); assay type: functional
[16] = target: T4, 5-hydroxytryptamine receptor 1A (Homo sapiens); test: Agonist activity at human 5-HT1A receptor expressed in CHO-K1 cells co-expressing Galpha16 assessed as increase in calcium mobilization measured for 30 secs by aequorin-derived luminescence assay relative to serotonin; assay type: functional, cell-based
[17] = Neurotoxicity in ip dosed Albino Swiss CD-1 mouse assessed as minimum dose required to induce motor impairment treated 30 mins prior to test by rotarod test; assay type: toxicity, organism-based; settings: in vivo
[18] = tested on: Mus musculus; test: Antidepressant-like activity in Albino Swiss CD-1 mouse assessed as immobility time at 20 mg/kg, ip administered 30 mins prior to test measured for last 4 mins of 6 mins observation by forced swim test (reference value: 153.9 to 201.9 secs); assay type: functional
[19] = target: T5, Alpha-1A adrenergic receptor (Homo sapiens, UniProt P35348); test: Displacement of [3H]prazosin from recombinant human alpha1 adrenoceptor expressed in CHO cell membranes after 30 mins by liquid scintillation counting method
T5 sequence (P35348 whole entry): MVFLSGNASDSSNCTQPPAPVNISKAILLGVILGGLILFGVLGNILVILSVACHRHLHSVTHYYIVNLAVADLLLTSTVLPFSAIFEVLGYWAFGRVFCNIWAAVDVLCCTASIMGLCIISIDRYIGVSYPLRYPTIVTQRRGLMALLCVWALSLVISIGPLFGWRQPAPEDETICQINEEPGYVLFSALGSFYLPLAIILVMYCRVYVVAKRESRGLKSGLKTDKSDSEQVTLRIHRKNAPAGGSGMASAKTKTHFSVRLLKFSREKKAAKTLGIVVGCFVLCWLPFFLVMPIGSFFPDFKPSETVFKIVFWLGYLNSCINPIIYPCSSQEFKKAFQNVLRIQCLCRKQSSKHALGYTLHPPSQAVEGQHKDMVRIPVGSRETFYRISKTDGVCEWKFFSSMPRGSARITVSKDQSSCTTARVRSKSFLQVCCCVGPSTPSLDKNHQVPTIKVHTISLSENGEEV

[20] = target: T1, 5-hydroxytryptamine receptor 1A; test: (§2) Antagonist activity at human 5-HT1A receptor expressed in CHO-K1 cells co-expressing Galpha16 assessed as decrease in serotonin calcium mobilization preincubated for 25 mins followed by serotonin challenge measured for 30 secs by aequorin-derived luminescence assay; assay type: functional, cell-based
[21] = target: T4, 5-hydroxytryptamine receptor 1A (Homo sapiens); test: as §2; assay type: functional, cell-based
[22] = target: T4, 5-hydroxytryptamine receptor 1A (Homo sapiens); test: Displacement of [3H]8-OH-DPAT from recombinant human 5-HT1A receptor expressed in HEK293 cell membranes at 10^-5 M after 60 mins by liquid scintillation counting method
[23] = tested on: Mus musculus; test: Anticonvulsant activity in Albino Swiss CD-1 mouse assessed as protection against 50 Hz current-induced seizure at 100 mg/kg, ip; assay type: functional, organism-based
[24] = tested on: Mus musculus; test: Neurotoxicity in Albino Swiss CD-1 mouse assessed as motor impairment at 100 mg/kg, ip treated 30 mins prior to test by rotarod test; assay type: toxicity, organism-based; settings: in vivo, 0.5 h
[25] = tested on: Mus musculus; test: Toxicity in Albino Swiss CD-1 mouse assessed as death at 30 to 100 mg/kg, ip; assay type: organism-based; settings: in vivo; how it was run: as §1
[26] = tested on: Mus musculus; test: Anticonvulsant activity in Albino Swiss CD-1 mouse assessed as protection against 50 Hz current-induced seizure at 45 mg/kg, ip; assay type: functional, organism-based
[27] = tested on: Mus musculus; test: Anxiolytic-like activity in Albino Swiss CD-1 mouse assessed as increase in number of punished crossings at 5 to 10 mg/kg, ip administered for 30 mins prior to test measured for 1 min by four-plate test; assay type: functional, organism-based
How it was run: (§3)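 Four-plate test in mice, i.p., 30 min before test; vehicle 0.9% NaCl; doses 1.25–10 mg/kg; number of punished crossings counted; mean ± SEM, n = 8–10 mice per group; ANOVA F statistics.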

[28] = target: T3, D(2) dopamine receptor; test: Displacement of [3H]methylspiperonee from recombinant human D2 receptor expressed in HEK293 cells cell membranes after 60 mins by liquid scintillation counting method
[29] = target: T2, 5-hydroxytryptamine receptor 2A; test: Antagonist activity at human 5-HT2A receptor expressed in CHO-K1 cells co-expressing Galpha16 assessed as decrease in serotonin calcium mobilization preincubated for 30 mins followed by serotonin challenge measured for 30 secs by aequorin-derived luminescence assay; assay type: functional, cell-based
[30] = tested on: Mus musculus; test: Antiallodynic activity in STZ-induced Albino Swiss CD-1 mouse allodynia model assessed as increase in paw withdrawal latency time at 30 mg/kg, ip measured after 60 mins by Von Frey test; assay type: functional, organism-based
[31] = tested on: Mus musculus; test: Antiallodynic activity in oxaliplatin-induced Albino Swiss CD-1 mouse allodynia model assessed as effect on hind paw licking at 30 mg/kg, ip measured after 60 mins by cold plate test; assay type: functional, organism-based
[32] = tested on: Mus musculus; test: Toxicity in Albino Swiss CD-1 mouse assessed as death at 15 to 100 mg/kg, ip; assay type: organism-based; settings: in vivo; how it was run: as §1
[33] = tested on: Mus musculus; test: Antiallodynic activity in oxaliplatin-induced Albino Swiss CD-1 mouse allodynia model assessed as effect on decrease in abnormal movement at 30 mg/kg, ip measured after 60 mins by cold plate test; assay type: functional, organism-based
[34] = tested on: Mus musculus; test: Antiallodynic activity in oxaliplatin-induced Albino Swiss CD-1 mouse allodynia model assessed as effect on jumping at 30 mg/kg, ip measured after 60 mins by cold plate test; assay type: functional, organism-based
[35] = tested on: Mus musculus; test: Antiallodynic activity in oxaliplatin-induced Albino Swiss CD-1 mouse allodynia model assessed as effect on shaking at 30 mg/kg, ip measured after 60 mins by cold plate test; assay type: functional, organism-based
[36] = tested on: Mus musculus; test: Antinociceptive activity in STZ-induced Albino Swiss CD-1 mouse model of thermal-induced nociception assessed as increase in latency to respond with hind paw lick or jumping at 30 mg/kg, ip measured after 60 mins by hot plate test; assay type: functional, organism-based
[37] = tested on: Mus musculus; test: Anxiolytic-like activity in Albino Swiss CD-1 mouse assessed as increase in number of punished crossings at 10 mg/kg, ip administered for 30 mins prior to test measured for 1 min by four-plate test; assay type: functional, organism-based; how it was run: as §3
[38] = tested on: Mus musculus; test: Neurotoxicity in Albino Swiss CD-1 mouse assessed as motor impairment at 15 mg/kg, ip treated 30 mins prior to test by rotarod test; assay type: toxicity, organism-based; settings: in vivo, 0.5 h

Row | Compound | ED50 [1] | selectivity ratio [2] | Ki [4] | Ki [6] | Ki [8] | Ki [9] | Emax [10] | Activity [13] | Time [14] | Time [15] | Emax [16] | TD50 at 0.5 h [17] | Time [18] | Ki [19] | IC50 [20] | Kb [21] | Activity [23] | Ki [28] | further results
1 | Cc1cc(C)c(OCCOCCN2CCN(CCc3ccccc3)CC2)c(C)c1.Cl.Cl | 18 mg/kg | 2.96 | 0.552 µM | 2.81 µM | 2.15 µM | 1.05 µM | 45% | Non-Toxic | 170.5 s | 173.8 s | 10% | 53.3 mg/kg | 178.4 s | 0.772 µM | 1.18 µM | 0.291 µM | – | – | Activity [3]: Non-Toxic; Activity [5]: Non-Toxic; inhibition [7]: inactive; Activity [11]: Active; Activity [12]: Toxic
2 | Cc1cccc(OCCOCCN2CCN(CCc3ccccc3)CC2)c1C.Cl.Cl | 22.2 mg/kg | 1.6 | – | 0.22 µM | 0.2 µM | 0.388 µM | – | Non-Toxic | 157.6 s | 161.1 s | – | 35.5 mg/kg | 162.1 s | 0.036 µM | – | – | Active | 1.21 µM | inhibition [22]: inactive; Activity [24]: Toxic; Activity [25]: Non-Toxic; Activity [26]: Active; Activity [27]: inactive; IC50 [29]: 6.97 µM
3 | COc1ccc(N2CCN(CCCOc3c(C)cc(C)cc3C)CC2)cc1.Cl.Cl | 23.5 mg/kg | 2.89 | 0.146 µM | 0.772 µM | > 5 µM | 3.03 µM | 8% | Non-Toxic | 179.9 s | 202 s | 1% | 67.9 mg/kg | 183.9 s | 2.12 µM | 0.595 µM | 0.146 µM | Active | 4.96 µM | Activity [30]: Active; Activity [31]: inactive; Activity [32]: Non-Toxic; Activity [33]: inactive; Activity [34]: inactive; Activity [35]: inactive; Activity [36]: inactive; Activity [37]: Active; Activity [38]: Non-Toxic
